Measured values of several laboratories.

SMILES	host	medium	route	dose	time	setting	concentration
CC(C)n1ncc2c(C(=O)NCC3(C)CNC3)cc(C3CC3)nc21	female BALB/c mouse	plasma	intraperitoneal	50 mg/kg	4 h		1230 ng/mL
Cc1nc2ccc(OCc3ccc(C(F)(F)F)cc3)cc2[nH]1	male BALB/c mouse	brain	intravenous	1 mg/kg	72 h		2.9 ng/g
CC(C)c1cc(C(=O)NCCN)c2cnn(C(C)C)c2n1	female BALB/c mouse	plasma	intraperitoneal	50 mg/kg	1 h		2860 ng/mL
Cc1ccc2c(c1)C(=O)[C@]1(O)CCN(c3ccc4nc(C)ccc4c3)C1=N2	mouse	brain	subcutaneous	10 mg/kg	30 min	single dose	3.7 µM
CC(C)(C)S(=O)(=O)c1cc2c(Nc3ccc4scnc4c3)ncnc2cc1OCCOP(=O)(O)O	BALB/c mouse	plasma	oral	10 mg/kg	30 min		1150 ng/mL
CC1(C)NC(=O)N(c2ccc(F)c(S(C)(=O)=O)c2)C1=O	male Swiss mouse	plasma	oral	100 mg/kg	24 h		130 ng/mL
NCc1cc2c(cc1F)C(=O)N(C1CCC(=O)NC1=O)C2 (stereo not drawn)	male CD-1 mouse	plasma	oral	10 mg/kg	40.2 min		85.3 ng/mL
CC1(C)NC(=O)N(c2ccc(F)c(Br)c2)C1=O	male Swiss mouse	plasma	oral	100 mg/kg	24 h		12500 ng/mL
O=C1CCC(N2Cc3cc(C4CCN(Cc5ccccc5)CC4)ccc3C2=O)C(=O)N1 (stereo not drawn)	male CD-1 mouse	plasma	intravenous	1 mg/kg	15 min		136 ng/mL
